# Measurements gathered from unrelated publications.
# Compare with care: the assays were run in different laboratories.
Compound,target or system,test,system,conditions,quantity,result
COC(=O)c1cc(-c2cccc(NC(=S)Nc3ccc(OC)cc3)c2)on1,Escherichia coli,"microbial growth, broth dilution",ATCC25922,,MIC,> 64 µg/mL
Nc1nc(Cl)c2ncn([C@@H]3O[C@H](CO)[C@@H](O)[C@H]3O)c2n1,Severe acute respiratory syndrome coronavirus,"plaque formation, inhibitor",Vero C1008,,IC50,> 300 µM
CCCCCCNC(=S)Nc1cccc(-c2cc(C(=O)OC)no2)c1,Escherichia coli,"microbial growth, broth dilution",ATCC25922,,MIC,> 64 µg/mL
Nc1ncnc2c([C@@H]3N[C@H](CO)[C@@H](O)[C@H]3O)c[nH]c12,Severe acute respiratory syndrome coronavirus,"viral replication, inhibitor",Vero 76,0.3 µM,inhibition,0.9%
OCC1CC(n2cnc3c(Cl)ncnc32)C1CO (stereo not drawn),Severe acute respiratory syndrome coronavirus,"plaque formation, inhibitor",Vero C1008,,IC50,> 300 µM
Cc1ccc2[nH]c3c(c2c1)CCCC3NCCc1ccc(Br)cc1 (stereo not drawn),Micrococcus luteus,"microbial growth, broth dilution",DSM1790,,MIC,2 µg/mL
COC(=O)c1cc(-c2cccc(NC(=O)Nc3ccccc3)c2)on1,Escherichia coli,"microbial growth, broth dilution",ATCC25922,,MIC,> 64 µg/mL
O=C(NCCc1c[nH]c2ccccc12)C(=O)c1cn(Cc2ccc(F)cc2)c2ccccc12,C4-2,"cell growth or viability, MTT",,,IC50,> 100 µM
C[C@]12CCC(=O)C(O)=C1CC[C@@H]1[C@@H]2CC[C@]2(C)C(=O)CC[C@@H]12,HN-6,cell growth or viability,,72 h,IC50,> 20 µM
OC[C@H]1O[C@@H](n2cnc3c(Cl)ncnc32)C[C@@H]1O,Severe acute respiratory syndrome coronavirus,"plaque formation, inhibitor",Vero C1008,,IC50,> 300 µM
Cc1c2cnccc2c(C)c2c1c1ccccc1n2Cc1ccccc1,MDA-MB-468,"cell growth or viability, MTT",,,IC50,18 µM
Cn1cnc2nc(NCc3ccc(Cl)c(Cl)c3)[nH]c(=O)c21,Lactobacillus acidophilus,"microbial growth, agar dilution",,48 h,MIC,8 µg/mL
O=C(NCCc1c[nH]c2ccccc12)C(=O)c1cn(Cc2ccc(Cl)cc2)c2ccc(Br)cc12,C4-2,"cell growth or viability, MTT",,,IC50,> 100 µM
COC(=O)c1cc(-c2cccc(NC(=O)Nc3ccc(Cl)c(Cl)c3)c2)on1,Escherichia coli,"microbial growth, broth dilution",ATCC25922,,MIC,> 64 µg/mL
OCC(CO)CCn1cnc2c(Cl)ncnc21,Severe acute respiratory syndrome coronavirus,"plaque formation, inhibitor",Vero C1008,,IC50,> 300 µM
